The record followed here is ChEMBL document CHEMBL4732111, “A greener protocol for the synthesis of phosphorochalcogenoates: Antioxidant and free radical scavenging activities” (Eur J Med Chem, 2021).

Series [1] deals with Brain. In words: Antioxidant activity in Swiss mouse brain cerebral tissue assessed as inhibition of SNP-induced lipid peroxidation by measuring TBARS level at 10 uM incubated for 1 hr relative to control. The class given is functional, tissue-based. Further details: scale not given: the % may be the effect or the level left. A digest of the protocol: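 Whole brain of male adult Swiss mice homogenized in cold 50 mM Tris-HCl pH 7.4 (1/5 w/v) and spun 2400 g, 10 min, 4 °C; supernatant S1 used. Peroxidation induced with sodium nitroprusside in the presence of compound. Then SDS 8.1%, TBA 0.8% and acetic acid/HCl pH 3.4 added, heated 95 °C for 2 h; MDA measured as marker. Trolox 10 µM as positive control. n = 3; one-way ANOVA with Tukey versus induced.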

Series [2] relates to Brain. In words: Antioxidant activity in Swiss mouse brain cerebral tissue assessed as inhibition of sodium azide-induced reactive species production by measuring fluorescence unit at 10 uM by DCHF-DA dye based spectrofluorimetric method (reference value: 139 +/- 26.8 U). Format: functional.
The test system of series [3] is Brain. Description: Antioxidant activity in Swiss mouse brain cerebral tissue assessed as inhibition of sodium azide-induced reactive species production by measuring fluorescence unit at 50 uM by DCHF-DA dye based spectrofluorimetric method (reference value: 139 +/- 26.8 U). The class given is functional.
For series [4], the system named is Brain. Description: Antioxidant activity in Swiss mouse brain cerebral tissue assessed as inhibition of sodium azide-induced reactive species production by measuring fluorescence unit at 100 uM by DCHF-DA dye based spectrofluorimetric method (reference value: 139 +/- 26.8 U). Format: functional.
In series [5] the test system is Brain. In words: Antioxidant activity in Swiss mouse brain cerebral tissue assessed as inhibition of sodium azide-induced reactive species production by measuring fluorescence unit at 500 uM by DCHF-DA dye based spectrofluorimetric method (reference value: 139 +/- 26.8 U). Format: functional.
Series [6] in a line: Antioxidant activity assessed as ferric ion reducing activity by measuring absorbance at 10 uM measured after 40 mins by FRAP assay (reference value: 0.11 +/- 0.02). Format: functional. A digest of the protocol:
(§1)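 Compounds at 10–500 µM mixed with FRAP reagent (FeCl3, triazine and sodium acetate buffer pH 3.2; 10:1:1). Incubated 40 min at 37 °C in the dark; absorbance reported. Vehicle and Trolox 10 µM as controls. Mean ± SEM, n = 3; one-way ANOVA with Tukey versus vehicle.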

The nature of series [7]: Antioxidant activity assessed as ferric ion reducing activity by measuring absorbance at 50 uM measured after 40 mins by FRAP assay (reference value: 0.11 +/- 0.02). The class given is functional. An outline of the steps: as §1
Series [8] is described as follows: Antioxidant activity assessed as ferric ion reducing activity by measuring absorbance at 100 uM measured after 40 mins by FRAP assay (reference value: 0.11 +/- 0.02). The class given is functional. An outline of the steps: as §1
Series [9] can be described thus: Antioxidant activity assessed as ferric ion reducing activity by measuring absorbance at 500 uM measured after 40 mins by FRAP assay (reference value: 0.11 +/- 0.02). The class given is functional. A digest of the protocol: as §1
A short description of series [10]: Antioxidant activity assessed as DPPH radical scavenging activity at 10 uM incubated for 30 mins under dark condition relative to control. Format: functional. A digest of the protocol:
(§2)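 Compounds at 10–500 µM mixed with ethanolic DPPH solution. Incubated 30 min at 30 °C in the dark, then absorbance read at 517 nm. Scavenging expressed as percent relative to vehicle; Trolox 10 µM as positive control. Mean ± SEM, n = 3; one-way ANOVA with Tukey.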

A short description of series [11]: Antioxidant activity assessed as DPPH radical scavenging activity at 50 uM incubated for 30 mins under dark condition relative to control. Format: functional. A digest of the protocol: as §2
The nature of series [12]: Antioxidant activity assessed as DPPH radical scavenging activity at 100 uM incubated for 30 mins under dark condition relative to control. The class given is functional. A digest of the protocol: as §2
Series [13] can be described thus: Antioxidant activity assessed as DPPH radical scavenging activity at 500 uM incubated for 30 mins under dark condition relative to control. Format: functional. A digest of the protocol:
as §2

The nature of series [14]: Antioxidant activity assessed as ABTS radical scavenging activity at 10 uM relative to control. Format: functional. An outline of the steps: (§3)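 Compounds at 10–500 µM mixed with ABTS•+ solution; scavenging read as fall in absorbance at 734 nm, expressed as percent scavenging relative to vehicle. Trolox 10 µM as positive control. Mean ± SEM, n = 3; one-way ANOVA with Tukey.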

The nature of series [15]: Antioxidant activity assessed as ABTS radical scavenging activity at 50 uM relative to control. Format: functional. A digest of the protocol: as §3
A short description of series [16]: Antioxidant activity assessed as ABTS radical scavenging activity at 100 uM relative to control. The class given is functional. An outline of the steps: as §3
Series [17] can be described thus: Ex vivo antioxidant activity in Swiss mouse assessed as inhibition of canola oil-induced lipid peroxidation in brain by measuring TBARS level at 10 mg/kg, ig measured after 30 mins (reference value: 91.91 +/- 9.38 /g). Particulars: 0.5 h. The class given is functional.
Series [18] can be described thus: Ex vivo antioxidant activity in Swiss mouse assessed as inhibition of canola oil-induced lipid peroxidation in liver by measuring TBARS level at 10 mg/kg, ig measured after 30 mins (reference value: 271.5 +/- 43.88 /g). Format: functional. The conditions noted are these: 0.5 h.
The nature of series [19]: Ex vivo antioxidant activity in Swiss mouse assessed as inhibition of canola oil-induced lipid peroxidation in kidney by measuring TBARS level at 10 mg/kg, ig measured after 30 mins (reference value: 438.20 +/- 27.59 /g). The class given is functional. Particulars: 0.5 h.
Series [20] can be described thus: Ex vivo antioxidant activity in Swiss mouse assessed as inhibition of canola oil-induced glutathione peroxidase activity in brain by measuring oxidation of NADPH at 10 mg/kg, ig measured after 30 mins by spectrophotometric method (reference value: 12.8 +/- 2.28 nmol/g). Format: functional. Particulars: 0.5 h. A digest of the protocol:
(§4)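 Swiss mice dosed orally at 10 mg/kg (vehicle canola oil); brain S1 prepared 30 min later. SOD measured as inhibition of epinephrine autoxidation in Na2CO3 50 mM pH 10.3 at 480 nm, one unit = 50% inhibition at 26 °C. GPx measured as NADPH decay coupled to glutathione reductase with H2O2 and GSH. Mean ± SEM, 6 mice per group; Student's t-test.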

The nature of series [21]: Ex vivo antioxidant activity in Swiss mouse assessed as inhibition of canola oil-induced superoxide dismutase activity in brain by measuring SOD activity at 10 mg/kg, ig measured after 30 mins by spectrophotometric method (reference value: 25.44 +/- 4.12 U/min). The class given is functional. The conditions noted are these: 0.5 h. An outline of the steps: as §4
The nature of series [22]: Toxicity in Swiss mouse assessed as change in plasma urea level at 10 mg/kg, ig measured after 30 mins (reference value: 90.31 +/- 0.74 mg/dl). The class given is organism-based. Particulars: in vivo, po, 0.5 h. A digest of the protocol:
(§5)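 Swiss mice dosed intragastrically at 10 mg/kg (control canola oil 10 mL/kg). After 30 min, blood taken by heart puncture into heparin under light isoflurane anesthesia. Plasma obtained at 200 g for 10 min, hemolyzed samples discarded. ALT, AST, urea and creatinine measured with commercial kits. 5–6 mice per group; Student's t-test.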

Series [23] is described as follows: Toxicity in Swiss mouse assessed as change in plasma creatinine level at 10 mg/kg, ig measured after 30 mins (reference value: 1.77 +/- 0.05 mg/dl). Format: organism-based. The conditions noted are these: in vivo, po, 0.5 h. A digest of the protocol: as §5
The nature of series [24]: Toxicity in Swiss mouse assessed as change in plasma AST level at 10 mg/kg, ig measured after 30 mins (reference value: 148 +/- 8.08 […]). Format: organism-based. The conditions noted are these: in vivo, po, 0.5 h. An outline of the steps:
as §5

A short description of series [25]: Toxicity in Swiss mouse assessed as change in plasma ALT level at 10 mg/kg, ig measured after 30 mins (reference value: 110.90 +/- 12.4 IU/L). Particulars: in vivo, po, 0.5 h. The class given is organism-based. A digest of the protocol: as §5
The nature of series [26]: Stability of compound exposed to blue LED light using DCM as solvent assessed as parent compound remaining measured after 2 hrs by 31P-[1H] NMR spectroscopy. Format: physicochemical. The conditions noted are these: DCM solution exposed to blue LED light, read-out: Stabilty.
Series [27] is described as follows: Drug metabolism in TsOH assessed as tetraethyl diphosphate formation measured after 2 hrs by 31P-[1H] NMR spectroscopy.

Molecules are shown by their SMILES.

As for `COP(=O)(OC)[Se]c1ccc(C)cc1`, the Activity in [1] came to 73%; in [2] it was 70.3 U; in [3] it was 84.9 U; in series [4] it was 70.1 U; in series [5], 62.7 U; in series [6], 0.14. The Activity was 0.17 in [7]; 0.17 in [8]; 0.29 in series [9]; 12.2% in series [10]; 6.83% in series [11]; 9.87% in [12]. In addition, the Activity in [13] is 3.62%; in series [14], 11.5%; in series [15] it was 12.5%; in series [16] it was 29.9%; in [17] it was 54.79 g⁻¹; in series [18] it was 199.9 g⁻¹. Moreover, the Activity in series [19] amounted to 455.4 g⁻¹; in series [20], 7.48 nmol/g; in series [21], 7.37 U/min; in series [22] it was 80.24 mg/dL; in series [23] it was 1.96 mg/dL; in series [24], 147.4 IU/L. Further, in [25], the Activity came to 119 IU/L.
As to `CCOP(=O)(OCC)[Te]c1ccccc1`, the remaining at 2 h in [26] came out at 20%. The Drug metabolism entry in [27] is “Metabolite detected”.
